Beta cell apopt = beta cell apoptosis inhibition. AID 435005. INS-1E cytokine-induced death, ATP luminescence, 48 h; percent of positive-control rescue, neutral wells zero. protection from apoptosis, % (no concentration beside the values). hit rate 0.8% among 300,000;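 active = Every replicate reaches about 75%, or at least half do and their mean reaches it too, limit read from the data; inconclusive = At least half of replicates reach the limit but their mean does not; inactive = Under half of replicates reach the limit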;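 also: 0% = cytokine-treated negative control wells and 100% = positive control rescue; higher means more ATP so stronger rescue from cytokine killing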
SKKanGAS inh = blocks kanamycin growth of S. pyogenes SKKanGAS strain; inhibition, % at 7.5 µM; BacTiter-Glo, 6 h; hit rate 1.3% among 300,000; AID 1662;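 active = mean replicate score, as percent of positive control median, at least 50; inconclusive = mean below 50 but one replicate at or above 50; inactive = mean and every replicate below 50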;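 also: strain carries kanamycin resistance gene driven by streptokinase promoter and grows in 40 µg/ml kanamycin; loss of luminescence reflects streptokinase promoter inhibition or plain growth inhibition; 0% = median of DMSO wells and 100% = positive control at its reference dose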
HIF act = HIF pathway transcriptional activation; U2OS HRE-luciferase reporter, luminescence; normalized: DMSO 0%, desferrioxamine 100%; activation, % at 7.5 µM (by protocol); hit rate 0.32% among 300,000;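 active = mean activation of at least 10% of the iron chelator positive control signal, with at least half of replicates also reaching 10%; inconclusive = mean and replicate majority disagree about reaching 10%; inactive = mean and most replicates under 10%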
T cruzi inh = blocks replication of Trypanosoma cruzi. inhibition, % (concentration not given with the values). T. cruzi beta-gal in NIH3T3, luminescence, 90 h. hit rate 1.4% among 300,000;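 active = mean inhibition across valid replicates above about 55%, limit read from the data; inconclusive = mean below that limit but half or more replicates reach it; inactive = mean below it, under half of replicates reach it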;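 also: signal also drops with host cell toxicity which is not excluded here; 0% = plate median of DMSO wells and 100% = zero luminescence signal; higher percent means less beta-gal luminescence so fewer parasites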
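Test system: β-gal T. cruzi (Tulahuen C4) inside NIH/3T3 cells / Quantity: 5,000 cells/well / Measured by: luminescence from GalScreen with 0.05% NP40, read after 60 min / Medium: DMEM plus 2% FBS / Measure: parasite load inhibition, % / Reagent: Tulahuen C4 trypomastigotes, 5000/well / Schedule: co-culture of at least 90 h after 3 h attachment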
CSC inhib = cancer stem cell inhibition; cancer stem cell-like cells viability, luminescence; inhibition, % at 7.5 µM; hit rate 1.1% among 300,000; in the data active = inhibition above about 75%; inconclusive = no clear call, values can overlap the other calls; tested in HMLE shEcad cells
PfHsp90 set2 = growth inhibition of yeast expressing Plasmodium Hsp90 | inhibition, % at 9.4 µM | hit rate 0.32% among 310,000 | S. cerevisiae expressing PfHsp90, BacTiter-Glo ATP, 48 h; yeast lacking PDR1 and PDR3 efflux regulators;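 active = every replicate shows inhibition above about 80%, whatever the replicate mean, limit read from the data; inconclusive = mean inhibition reaches the set limit but some replicate falls short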;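 also: 0% = DMSO neutral controls and 100% = 20 µM radicicol positive controls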
The depositor's hits bear a star; ? = inconclusive; . = no result shown. Hits are enriched below; roughly 3.6% of the tested compounds scored in any of these assays.

SMILES	Beta cell apopt	SKKanGAS inh	HIF act	T cruzi inh	CSC inhib	PfHsp90 set2
COc1ccc(C(CC(=O)N2CCCC2)c2c(OC)cc(OC)c3c(-c4ccccc4)cc(=O)oc23)cc1 (stereo not drawn)	8	17	0	26	-15	1
COc1ccc(NS(=O)(=O)c2cccc(C(=O)NC3CCN(Cc4ccccc4)CC3)c2)cc1	14	-2	0	63*	16	-10
CC1=NN(C(N)=S)C(=O)C1N=Nc1c(C)cc(C)cc1C (stereo not drawn)	24	51*	0	-8	-7	-32
Cc1ccc(C(=O)N2CCN(Cc3ccccc3)CC2)cc1S(=O)(=O)N1CCOCC1	.	.	.	.	.	21
Cc1ccc(O)c(NC(=O)c2ccc3c(c2)C(=O)N(Cc2cccnc2)C3=O)c1	0	4	0	-36	3	6
CCOc1ccccc1N(CC(=O)N/N=C/c1cc(Br)ccc1OC)S(C)(=O)=O	-3	19	26*	-4	3	1
O=C(Cn1cnc([N+](=O)[O-])c1)c1ccc(Cl)cc1	-1	-4	0	-1	-1	-6
COc1ccc(CC2(CO)CCN(CC3=Cc4cc(Cl)ccc4OC3)CC2)cc1	115*	0	0	66*	-2	-9
CN(C)S(=O)(=O)c1cccc(NC(=S)N/N=C/c2cc(Br)ccc2O)c1	94*	107*	47*	57*	77*	-7
CCC1(c2ccccc2)ON(c2c(Br)cccc2Br)C1=O (stereo not drawn)	-8	.	.	.	43	-26
O=C1C=CC(=O)N1c1ccc(OC(F)F)cc1	28	.	.	.	103*	127*
O=C1c2ccccc2C(=O)c2[nH]cnc21	20	12	-2	2	10	-9
COCCCn1c(=O)/c(=C\c2ccccc2OC(C)C)s/c1=C(/C#N)C(=O)Nc1ccc(C(=O)O)cc1	10	54*	0	7	-10	-49
Cc1[nH]n(-c2ccccc2)c(=O)c1C(c1cccc([N+](=O)[O-])c1)c1c(C)[nH]n(-c2ccccc2)c1=O	2	-3	1	0	-1	11
Cc1ccccc1Cc1c(C)nc2c(C(=O)NCc3ccc4c(c3)OCO4)cnn2c1C	4	20	0	29	-1	16
COc1ccc(S(=O)(=O)NC2CC(=O)N(c3cccc(F)c3)C2)cc1OC (stereo not drawn)	-5	12	0	4	13	.
O=C(N[C@@H]1CCC(=O)N(CC[C@H](Sc2ccc(Br)cc2)c2ccccc2)CC1)OCc1ccccc1	1	.	.	.	34	-27
C/C(=N\OCc1nc2ccccc2c(=O)n1/N=C/c1cc(C)cc([N+](=O)[O-])c1O)c1ccccc1	11	34	9.6*	46	35	14
CCOc1ccc(N(CC(=O)NCc2ccccc2Cl)S(=O)(=O)c2c(C)noc2C)cc1	-3	2	-1	31	26	-1
CCOc1ccc2nc(N3C(=O)CNC3=S)sc2c1	20	38	0	-36	23	8
O=C(COc1ccc(F)cc1)Nc1nc(-c2ccccn2)cs1	2	69*	0	41	17	-11
O=C(COc1cccc2ccccc12)Nc1ccc(Cl)cc1C(=O)O	-6	34	15*	-3	0	10
Cc1nc(-c2ccccn2)nc(SCC(=O)c2ccccc2)c1Cl	22	93*	0	9	-10	6
CC(C)c1nn2c(=O)cc(O)nc2s1	-9	1	.	-13	-14	-13
Cc1cc(C)c2c(C)[nH]nc2n1	162*	4	0	-9	43	.
SMILES	Beta cell apopt	SKKanGAS inh	HIF act	T cruzi inh	CSC inhib	PfHsp90 set2
CCn1c(SCc2ccccc2Cl)nc2ccccc21	-2	74*	2	14	7	11
O=[N+]([O-])c1ccc(O)c2ncccc12	97*	44	0	74*	82*	109*
CCn1c(N)cc(=O)[nH]c1=S	.	.	.	.	.	-10
COc1cccc2sc(N(CCCN(C)C)C(=O)c3ccc(S(=O)(=O)N4CCCc5ccccc54)cc3)nc12	9	1	-1	17	23	10
Cc1ccc2c(c1C)-c1c(ccc(C)c1C)C(=O)C2=O	.	.	.	.	.	103*
Cc1ccc(C)c(N2CCN(C(=O)c3ccc(Cn4c(=S)[nH]c5ccc(N6CCOCC6)cc5c4=O)cc3)CC2)c1	-4	25	1	75*	25	-13
CCCn1c(SCC#N)nc2c(c1=O)C1(CCCC1)Cc1ccccc1-2	9	13	2	23	127*	-6
CCN(/C=N/S(=O)(=O)c1ccc(Cl)cc1)CC	-5	2	-1	2	-19	-6
CC1CN(CCN2CC(C)N(C=O)CC2C)C(C)CN1C=O (stereo not drawn)	.	.	.	.	.	-11
CC(C)Sc1cc(N2CCCC2)nc(-c2ccc(F)cc2)n1	-1	76*	0	12	0	-3
Cc1cc(C)cc(NC2=NC3(CCCCC3)N=C(N)N2)c1	-1	-1	1	1	53	-14
O=C(c1cc(-c2ccccc2)on1)N1CCN(c2ccccc2)CC1	-1	-1	1	-1	63	-19
CSc1nnc2c3cc(F)ccc3n(C)c2n1	.	0	0	-20	1	83*
CCCSc1cc(N2CCCC2)nc(-c2ccccc2)n1	-3	52*	-1	-2	-1	6
CCC(NC(=O)CCl)c1ccc(C)cc1 (stereo not drawn)	-4	2	-2	19	-2	-5
Cc1ccc(S(=O)(=O)Nc2ccccc2N(C)S(=O)(=O)c2ccc(C)cc2)cc1	110*	4	0	21	32	-61

Screening results: PubChem BioAssay, Broad Institute
